# Experimental data from ChEMBL document CHEMBL5058577, “EUbOPEN Chemogenomics Library 2 (Multiplex)” (2022).
# Tested on: HEK-293T
# Test: Multiplex assay against HEK293T
# Assay type: toxicity, cell-based
# Conditions: human
# Method in brief: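 Cells were classed with CellPathfinder machine-learning gating, first as Hoechst high-intensity objects or normal cells, then (normal cells) as healthy, pyknosed or fragmented nuclei, and finally (pyknosed cells) as mitotic or apoptotic. Staining of live cells at seeding used Hoechst33342, BioTracker Green Microtubule Cytoskeleton Dye, MitoTracker Red and Annexin V Alexa Fluor 680, with imaging on a CQ1 microscope at 37°C and 5% CO2 after compound addition. Tubulin, mitochondrial-mass and membrane-permeability phenotypes are per cents of healthy-nucleus cells.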
# [1] = 12 h, 1 µM, compound concentration 1 uM, replicate 1
# [2] = 12 h, 1 µM, compound concentration 1 uM, replicate 2
# [3] = 12 h, 10 µM, compound concentration 10 uM, replicate 1
# [4] = 12 h, 10 µM, compound concentration 10 uM, replicate 2
# [5] = 24 h, 1 µM, compound concentration 1 uM, replicate 1
# [6] = 24 h, 1 µM, compound concentration 1 uM, replicate 2
# [7] = 24 h, 10 µM, compound concentration 10 uM, replicate 1
# [8] = 24 h, 10 µM, compound concentration 10 uM, replicate 2
# [9] = 48 h, 1 µM, compound concentration 1 uM, replicate 1
# [10] = 48 h, 1 µM, compound concentration 1 uM, replicate 2
# [11] = 48 h, 10 µM, compound concentration 10 uM, replicate 1
# [12] = 48 h, 10 µM, compound concentration 10 uM, replicate 2
smiles,measurement,setting,value
CCCCCC(O)/C=C/[C@H]1C(=O)CC(O)C1C/C=C\CCCC(=O)O (stereo not given in full),Population Apoptotic (%),[1],29%
same,Population Fragmented Nuclei (%),[1],8%
same,Population Healthy Nuclei (%),[1],80%
same,Population Hoechst High Intensity Objects (%),[1],8%
same,Population Membrane Permeable-Phenotype (%),[1],0%
same,Population Mitochondria Different-Phenotype (%),[1],44%
same,Population Mitotic Cells (%),[1],70%
same,Population Normal (%),[1],91%
same,Population Pyknosed Nuclei (%),[1],11%
same,Population Tubulin-Different-Phenotype (%),[1],23%
same,Total Cell Count,[1],409
same,Population Apoptotic (%),[2],39%
same,Population Fragmented Nuclei (%),[2],7%
same,Population Healthy Nuclei (%),[2],83%
same,Population Hoechst High Intensity Objects (%),[2],6%
same,Population Mitochondria Different-Phenotype (%),[2],56%
same,Population Mitotic Cells (%),[2],60%
same,Population Normal (%),[2],93%
same,Population Pyknosed Nuclei (%),[2],9%
same,Population Tubulin-Different-Phenotype (%),[2],20%
same,Total Cell Count,[2],383
same,Population Apoptotic (%),[3],48%
same,Population Fragmented Nuclei (%),[3],6%
same,Population Healthy Nuclei (%),[3],79%
same,Population Hoechst High Intensity Objects (%),[3],9%
same,Population Membrane Permeable-Phenotype (%),[3],0%
same,Population Mitochondria Different-Phenotype (%),[3],48%
same,Population Mitotic Cells (%),[3],51%
same,Population Normal (%),[3],90%
same,Population Pyknosed Nuclei (%),[3],14%
same,Population Tubulin-Different-Phenotype (%),[3],31%
same,Total Cell Count,[3],409
same,Population Apoptotic (%),[4],54%
same,Population Healthy Nuclei (%),[4],77%
same,Population Hoechst High Intensity Objects (%),[4],7%
same,Population Mitochondria Different-Phenotype (%),[4],59%
same,Population Mitotic Cells (%),[4],46%
same,Population Normal (%),[4],92%
same,Population Pyknosed Nuclei (%),[4],15%
same,Population Tubulin-Different-Phenotype (%),[4],25%
same,Total Cell Count,[4],343
same,Population Apoptotic (%),[5],40%
same,Population Fragmented Nuclei (%),[5],8%
same,Population Healthy Nuclei (%),[5],83%
same,Population Hoechst High Intensity Objects (%),[5],3%
same,Population Membrane Permeable-Phenotype (%),[5],1%
same,Population Mitochondria Different-Phenotype (%),[5],22%
same,Population Mitotic Cells (%),[5],59%
same,Population Normal (%),[5],96%
same,Population Pyknosed Nuclei (%),[5],8%
same,Population Tubulin-Different-Phenotype (%),[5],11%
same,Total Cell Count,[5],611
same,Population Apoptotic (%),[6],44%
same,Population Fragmented Nuclei (%),[6],7%
same,Population Healthy Nuclei (%),[6],84%
same,Population Hoechst High Intensity Objects (%),[6],7%
same,Population Membrane Permeable-Phenotype (%),[6],0%
same,Population Mitochondria Different-Phenotype (%),[6],41%
same,Population Mitotic Cells (%),[6],55%
same,Population Normal (%),[6],92%
same,Population Pyknosed Nuclei (%),[6],7%
same,Population Tubulin-Different-Phenotype (%),[6],14%
same,Total Cell Count,[6],492
same,Population Apoptotic (%),[7],27%
same,Population Fragmented Nuclei (%),[7],10%
same,Population Healthy Nuclei (%),[7],75%
same,Population Hoechst High Intensity Objects (%),[7],4%
same,Population Membrane Permeable-Phenotype (%),[7],0%
same,Population Mitochondria Different-Phenotype (%),[7],29%
same,Population Mitotic Cells (%),[7],72%
same,Population Normal (%),[7],95%
same,Population Pyknosed Nuclei (%),[7],13%
same,Population Tubulin-Different-Phenotype (%),[7],16%
same,Total Cell Count,[7],523
same,Population Apoptotic (%),[8],44%
same,Population Fragmented Nuclei (%),[8],9%
same,Population Healthy Nuclei (%),[8],77%
same,Population Hoechst High Intensity Objects (%),[8],9%
same,Population Mitochondria Different-Phenotype (%),[8],50%
same,Population Mitotic Cells (%),[8],55%
same,Population Normal (%),[8],90%
same,Population Tubulin-Different-Phenotype (%),[8],21%
same,Total Cell Count,[8],388
same,Population Apoptotic (%),[9],29%
same,Population Fragmented Nuclei (%),[9],12%
same,Population Healthy Nuclei (%),[9],79%
same,Population Hoechst High Intensity Objects (%),[9],1%
same,Population Membrane Permeable-Phenotype (%),[9],1%
same,Population Mitochondria Different-Phenotype (%),[9],20%
same,Population Mitotic Cells (%),[9],70%
same,Population Normal (%),[9],98%
same,Population Pyknosed Nuclei (%),[9],7%
same,Population Tubulin-Different-Phenotype (%),[9],8%
same,Total Cell Count,[9],864
same,Population Apoptotic (%),[10],30%
same,Population Fragmented Nuclei (%),[10],13%
same,Population Healthy Nuclei (%),[10],81%
same,Population Hoechst High Intensity Objects (%),[10],3%
same,Population Membrane Permeable-Phenotype (%),[10],2%
same,Population Mitochondria Different-Phenotype (%),[10],19%
same,Population Mitotic Cells (%),[10],69%
same,Population Normal (%),[10],96%
same,Population Pyknosed Nuclei (%),[10],5%
same,Population Tubulin-Different-Phenotype (%),[10],7%
same,Total Cell Count,[10],775
same,Population Apoptotic (%),[11],22%
same,Population Fragmented Nuclei (%),[11],12%
same,Population Healthy Nuclei (%),[11],79%
same,Population Hoechst High Intensity Objects (%),[11],1%
same,Population Membrane Permeable-Phenotype (%),[11],0%
same,Population Mitochondria Different-Phenotype (%),[11],17%
same,Population Mitotic Cells (%),[11],77%
same,Population Normal (%),[11],98%
same,Population Pyknosed Nuclei (%),[11],8%
same,Population Tubulin-Different-Phenotype (%),[11],7%
same,Total Cell Count,[11],815
same,Population Apoptotic (%),[12],51%
same,Population Fragmented Nuclei (%),[12],10%
same,Population Healthy Nuclei (%),[12],80%
same,Population Hoechst High Intensity Objects (%),[12],3%
same,Population Mitochondria Different-Phenotype (%),[12],26%
same,Population Mitotic Cells (%),[12],48%
same,Population Normal (%),[12],96%
same,Population Tubulin-Different-Phenotype (%),[12],8%
same,Total Cell Count,[12],544
